Values after ≈ are worked out from the molar mass of the structure shown. Where two headings read alike, the source gives them in different places. A value given as a limit tells only on which side of the number the result lay.

We go through 9 compounds from publication PMC6300088 (Pharmaceutical Biology, 2018).

In data set [1] the test system is L5178Y mouse T-cell lymphoma cells: parent, PAR cells. The experiment in a line: Antiproliferative effect. The data set is classed as cell-based. Conditions: 72 h, read-out: AA on PAR cells (IC50).
Data set [2] concerns L5178Y human ABCB1-transfected subline (MDR). The experiment in a line: Antiproliferative effect. The data set is classed as cell-based, mouse. The following applies: 72 h, read-out: AA on MDR cells (IC50).
The test system of data set [3] is L5178Y mouse T-cell lymphoma cells: parent, PAR cells. The experiment in a line: Cytotoxic effect. The data set is classed as cell-based. The following applies: 24 h; for IC50: Mus musculus, L5178Y, read-out: CA on PAR cells (IC50).
In data set [4] the test system is L5178Y human ABCB1-transfected subline (MDR). The experiment in a line: Cytotoxic effect. Conditions: 24 h; for IC50: L5178Y, read-out: CA on MDR cells (IC50); for CA on MDR cells (IC50): cytotoxic activity, MTT, mean ± SD, n = 3. The data set is classed as cell-based, mouse.
Data set [5] relates to NIH/3T3 mouse embryonic fibroblast cell line. The experiment in a line: Cytotoxic effect. Conditions: cytotoxic activity on normal murine fibroblasts, 24 h, MTT, mean ± SD, n = 3. The data set is classed as cell-based.
The test system of the next data set is ABCB1 (P-glycoprotein). The data set is classed as cell-based, human. The following applies: for FL-1 (mean fluorescence intensity of the cells): MDR cells, rhodamine 123; for FAR (fluorescence activity ratio): rhodamine 123 retention.
Data set [6] deals with multidrug resistant mouse T-lymphoma cells overexpressing the ABCB1 transporter. The experiment in a line: Checkerboard combination assay with doxorubicin. The data set is classed as cell-based. Conditions: MDR cells. In outline:
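L5178Y mouse T-lymphoma cells transfected with human ABCB1 (MDR), 6 × 10^3 per well in McCoy's 5A. Checkerboard layout with doxorubicin diluted horizontally (final concentration stated as 17.242 μM) and test compound diluted vertically. Incubated 72 h at 37 °C in 5% CO2. MTT added (5 mg/mL stock) for 4 h at 37 °C, then 10% SDS in 0.01 M HCl overnight at 37 °C.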

The subject of data set [7] is MCF7MX (BCRP overexpressing human epithelial breast cancer cell line). Conditions: read-out: IC50 against MCF7MX; ref Mirzaei et al. [2017]; cited from earlier work.
The subject of data set [8] is CEM/C1 (lymphoblastic leukaemia). Conditions: read-out: IC50 against CEM/C1; ref Kubrak et al. [2017]; cited from earlier work.
The test system of another data set is HL-60/MX2 (MDR). The following applies: read-out: IC50 against HL-60/MX2; ref Kubrak et al. [2017]; cited from earlier work.
Data set [9] relates to HCT-15 (colon cancer) cells. Conditions: HCT-15 cells; ref Kim et al. [2007]; cited from earlier work.

On to `CC(C)=CCOc1c2occc2cc2ccc(=O)oc12` [Imperatorin (6), imperatorin], for which the IC50 is 36.1 ± 0.91 µM in data set [1], 42.2 ± 0.88 µM in data set [2], 52.6 ± 4.19 µM in data set [3] and greater than 100 µM in [4]. Moreover, the “CA on MDR cells (IC50)” value in [4] is recorded as “without any toxicity”. The “CA on NIH/3T3 cells (IC50)” value in [5] was “no toxic activity”. The figures for the “FL-1 (mean fluorescence intensity of the cells)” value in the data set with ABCB1 (P-glycoprotein) (2 µM) and in the data set on ABCB1 (P-glycoprotein) (20 µM) were 0.727 and 0.783, respectively. Also, the “FAR (fluorescence activity ratio)” value was determined as 0.62 in the data set on ABCB1 (P-glycoprotein) (2 µM) and 0.66 with ABCB1 (P-glycoprotein) (20 µM).
Turning to `COc1cc2c(cc1OC)CN(CCc1ccc(NC(=O)c3cc(OC)c(OC)cc3NC(=O)c3cnc4ccccc4c3)cc1)CC2` [Tariquidar, tariquidar, reference compound], the “FL-1 (mean fluorescence intensity of the cells)” value with ABCB1 (P-glycoprotein) (0.02 µM) was 119. The “FAR (fluorescence activity ratio)” value with ABCB1 (P-glycoprotein) (0.02 µM) was 100.68; with ABCB1 (P-glycoprotein) (0.02 µM, listed as tariquidar), 100.
For `CC1(C)O[C@@H]1COc1c2occc2cc2ccc(=O)oc12` [Heraclenin (8), heraclenin], the IC50 turned out to be 32.7 ± 2.4 µM in data set [1], 46.5 ± 1.22 µM in data set [2], 65.8 ± 1 µM in [3] and 83.9 ± 1.68 µM in [4]. For the same compound, the “FL-1 (mean fluorescence intensity of the cells)” value in the data set on ABCB1 (P-glycoprotein) (2 µM) is recorded as 0.942; in the data set on ABCB1 (P-glycoprotein) (20 µM), 0.57. The “FAR (fluorescence activity ratio)” value in the data set on ABCB1 (P-glycoprotein) (2 µM) came out at 1.29; in the data set with ABCB1 (P-glycoprotein) (20 µM), 0.78. Further, the Interaction entry in [6] (listed as Heraclenin) is given as “Slight synergism”; in [6] (listed as heraclenin (8)) it was “slight synergistic effect”.
With `COc1cccc2c1C(=O)c1c(O)c3c(c(O)c1C2=O)C[C@@](O)(C(=O)CO)C[C@@H]3O[C@H]1C[C@H](N)[C@H](O)[C@H](C)O1` [Doxorubicin, doxorubicin, reference compound], the IC50 in data set [1] came out at 0.054 ± 0.005 µM; in data set [2] it was 0.468 ± 0.065 µM; in data set [3] it was 0.377 ± 0.02 µM; in data set [4], 7.15 ± 0.358 µM.
On to `COc1c2occc2cc2ccc(=O)oc12` [8-Methoxypsoralen], for which, in [7], the IC50 is 0.0011 ± 0.00091 µM.
For `COc1c2ccoc2c(OCC=C(C)C)c2oc(=O)ccc12` [phellopterin], the IC50 in [8] is 8 ± 4 µM.
As for `COc1c2ccoc2c(OC)c2oc(=O)ccc12` [isopimpinellin], the IC50 in the data set with HL-60/MX2 (MDR) was 26 ± 5.7 µM.
With `CC(C)(O)[C@H](O)COc1c2occc2cc2ccc(=O)oc12` [Heraclenol (9), heraclenol], the IC50 is 52.3 ± 2.12 µM in [1], 46.6 ± 0.47 µM in data set [2], greater than 100 µM in [3] and greater than 100 µM in data set [4]. In [3] (cytotoxic activity, MTT, mean ± SD, n = 3), the “CA on PAR cells (IC50)” value is reported as “no toxic effects”. In data set [4], the “CA on MDR cells (IC50)” value is recorded as “no toxic effects”. In addition, the “FL-1 (mean fluorescence intensity of the cells)” value in the data set with ABCB1 (P-glycoprotein) (2 µM) is 0.995. For the same compound, the “FAR (fluorescence activity ratio)” value in the data set on ABCB1 (P-glycoprotein) (2 µM) is 1.37; with ABCB1 (P-glycoprotein) (20 µM) it was 1.30.
As for `CC1(C)O[C@H]1COc1c2ccoc2cc2oc(=O)ccc12` [Oxypeucedanin (3), oxypeucedanin], the IC50 came out at 26 ± 1.27 µM in [1], 28.9 ± 0.73 µM in data set [2], 40.3 ± 0.63 µM in [3] and 66.7 µM in data set [4]. The “FL-1 (mean fluorescence intensity of the cells)” value came to 0.9 in the data set on ABCB1 (P-glycoprotein) (2 µM) and 2.62 with ABCB1 (P-glycoprotein) (20 µM). Besides, the “FAR (fluorescence activity ratio)” value in the data set with ABCB1 (P-glycoprotein) (2 µM) is on record as 0.76; in the data set on ABCB1 (P-glycoprotein) (20 µM) it was 2.22; with ABCB1 (P-glycoprotein) (20 µM, listed as oxypeucedanin (3)), “moderate ABCB1 inhibiting effect”. The Interaction entry in data set [6] (listed as Oxypeucedanin) was “Slight synergism”; in data set [6] (listed as oxypeucedanin (3)), “slight synergistic effect”. Also, the “ED50, cell proliferation” value in data set [9] was 3.4 ± 0.3 µg/mL (≈ 11.9 µM).
